According to ChEMBL document CHEMBL3259675, “Novel N-substituted sophoridinol derivatives as anticancer agents” (Eur J Med Chem, 2014):

Test system: HepG2
Assay: Antiproliferative activity against human HepG2 cells assessed as growth inhibition at 10 ug/ml after 48 hrs by MTT assay
Assay type: functional
Settings: HepG2, 48 h
Method in brief: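 Cell lines from ATCC, grown in MEM-EBSS with 10% FBS and 1% penicillin-streptomycin at 37 °C, 5% CO2. Seeded at 4000 cells/well, left 24 h, then exposed to a concentration series for 48 h. Growth read by MTT. Percent inhibition was computed at each concentration and IC50 derived from it. Triplicate determinations, reported as mean SD.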

Structure (SMILES) | inhibition at 10 µg/mL [%]
COC(=O)CCC[C@@H]1[C@H]2CCCN3CCC[C@H](CN1Cc1cccc(Cl)c1)[C@@H]23 | 84.9
COC(=O)CCC[C@@H]1[C@H]2CCCN3CCC[C@H](CN1Cc1ccc(Br)cc1)[C@@H]23 | 89.6
COC(=O)CCC[C@@H]1[C@H]2CCCN3CCC[C@H](CN1Cc1ccncc1)[C@@H]23 | 29.9
COC(=O)CCC[C@@H]1[C@H]2CCCN3CCC[C@H](CN1Cc1ccco1)[C@@H]23 | 16.6
CCCN1C[C@H]2CCCN3CCC[C@@H]([C@H]23)[C@H]1CCCC(=O)O | 25.3
CC(C)CN1C[C@H]2CCCN3CCC[C@@H]([C@H]23)[C@H]1CCCC(=O)O | 10.7
O=C(O)CCC[C@@H]1[C@H]2CCCN3CCC[C@H](CN1Cc1ccccc1)[C@@H]23 | 1.5
O=C(O)CCC[C@@H]1[C@H]2CCCN3CCC[C@H](CN1Cc1ccccc1F)[C@@H]23 | 1.6
O=C(O)CCC[C@@H]1[C@H]2CCCN3CCC[C@H](CN1Cc1cccc(F)c1)[C@@H]23 | 25.2
O=C(O)CCC[C@@H]1[C@H]2CCCN3CCC[C@H](CN1Cc1ccc(F)cc1)[C@@H]23 | 2
O=C(O)CCC[C@@H]1[C@H]2CCCN3CCC[C@H](CN1Cc1cccc(Cl)c1)[C@@H]23 | 22.8
O=C(O)CCC[C@@H]1[C@H]2CCCN3CCC[C@H](CN1Cc1ccc(Cl)cc1)[C@@H]23 | 3.5
